According to ChEMBL document CHEMBL1138647, “Carbonic anhydrase inhibitors. Design of anticonvulsant sulfonamides incorporating indane moieties” (Bioorg Med Chem Lett, 2004):

Test system: Mus musculus
Experiment: Percent of mice (n=8) protected against seizures induced by a maximal electroshock (50mA,0.2s) after 30 mg/kg compound was injected intraperitoneally
Format: functional
Conditions: route intraperitoneal
Outline: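 Mice, n = 8 per group, received 30mg/kg ip 3h before a maximal electroshock (50mA, 0.2s). The read-out was the percentage of animals protected against the induced seizures.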

| Compound | Protected mice [%] |
| --- | --- |
| CC(=O)NC1Cc2ccc(S(=O)(=O)O)cc2C1.O (centres undefined) | 0 |
| Cl.NC1Cc2ccc(S(N)(=O)=O)cc2C1 (centres undefined) | 0 |
| NS(=O)(=O)c1ccc2c(c1)CC(NC(=O)c1c(F)c(F)c(F)c(F)c1F)C2 (centres undefined) | 38 |
| NS(=O)(=O)c1ccc2c(c1)CC(NC(=O)c1ccc(Cl)cc1)C2 (centres undefined) | 31 |
| NS(=O)(=O)c1ccc2c(c1)CC(NC(=O)c1c(F)c(F)cc(F)c1F)C2 (centres undefined) | 13 |
| COc1ccc(Cl)cc1C(=O)NC1Cc2ccc(S(N)(=O)=O)cc2C1.O (centres undefined) | 38 |
| CC(=O)/N=c1/sc(S(N)(=O)=O)nn1C [METHAZOLAMIDE] | 100 |
| CC(=O)NC1Cc2ccc(S(N)(=O)=O)cc2C1 (centres undefined) | 38 |
| NC1Cc2ccc(S(=O)(=O)O)cc2C1 (centres undefined) | 0 |
